Screening data from PubChem BioAssay.
ATG4B inh: blocks human ATG4B protease cleavage of LC3 substrate | AID 504462 | ATG4B cleavage of LC3-PLA2, NBD-HPC fluorescence, 1 h | inhibition, % at 8.33 µM | Q9Y4P1 | 0.51% of 340,000 active; in the data active = inhibition above about 40%
Target sequence (Q9Y4P1 whole entry, looked up): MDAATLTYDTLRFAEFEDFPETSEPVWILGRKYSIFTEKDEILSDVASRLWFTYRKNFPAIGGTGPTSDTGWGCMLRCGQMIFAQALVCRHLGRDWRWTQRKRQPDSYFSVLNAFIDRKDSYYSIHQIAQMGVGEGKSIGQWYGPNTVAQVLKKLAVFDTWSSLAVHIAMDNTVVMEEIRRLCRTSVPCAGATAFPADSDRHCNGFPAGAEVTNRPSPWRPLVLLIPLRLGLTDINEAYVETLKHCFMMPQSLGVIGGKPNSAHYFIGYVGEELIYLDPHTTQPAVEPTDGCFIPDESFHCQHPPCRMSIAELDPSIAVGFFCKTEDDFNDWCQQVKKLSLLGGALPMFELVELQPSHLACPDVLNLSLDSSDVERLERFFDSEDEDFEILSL
MT1-MMP act inh: inhibitors of human MT1-MMP activation. P50281. HT1080 RFP-PRO-GFP cells, GFP/RFP ratio fluorescence, overnight; percent of plate control window, DMSO zero. GFP/RFP ratio change, % at 20 µM. 0.061% of 360,000 active;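 active = GFP/RFP ratio change of at least 30% with cell ATP level not reduced by more than half and red fluorescence within 50% of control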
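Assay system: HT1080 RFP-PRO-GFP cells. Benchmarks: DMSO vehicle wells and RFP-L50D-GFP reporter cell wells. Times: overnight cell settling, then overnight compound exposure, 37 °C, 5% CO2. Compound: 20 µM single dose, 1% DMSO. Read-out basis: GFP/RFP fluorescence ratio.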
MPTP inh: blocks calcium-induced mitochondrial swelling; AID 602449; inhibition, % at 10 µM; 1.4% of 360,000 active; isolated mouse mitochondria, Ca2+ swelling absorbance, 30 min;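 active = inhibition of 50% or more, scaled per plate between neutral and stimulator controls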;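 note: 0% = DMSO wells given calcium and 100% = 1 mM EGTA wells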
SKN-1 inh: blocks SKN-1 activity in C. elegans | C. elegans VP596 Pgst-4::GFP/RFP ratio, acrylamide-induced, 24 h | inhibition, % at 21.8 µM | 0.49% of 360,000 active;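 active = interference check ratio from 0.5 to 1.5 plus GFP to RFP signal ratio inhibition reaching or exceeding a fixed threshold, cut at about 30% in these data, passing the limit was not always enough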
MPTP counter: mitochondrial membrane potential, counter-screen. 78% of 5,000 active. inhibition, % at 10 µM. isolated mitochondria, Rhodamine 123 fluorescence. shares compounds with MPTP inh; in the data active = inhibition above about 22%;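 note: 0% = DMSO vehicle and 100% = positive control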
MPTP swell DR: MPTP inhibition, dose response swelling confirmation; shares compounds with MPTP inh; isolated mitochondria swelling, absorbance; IC50, µM; 58% of 780 active; in the data active = IC50 below about 20 µM
MPTP counter DR: MPTP inhibitor counter-screen activity, dose response; AID 651564; isolated mitochondria counterscreen, fluorescence read-out; 49% of 780 active; IC50, µM; shares compounds with MPTP inh; in the data active = IC50 below about 80 µM
Active calls of the source: *; i = inactive; x = not tested or not shown. Most compounds without a hit are left out; they make up all but 2.3% or so of the library.

SMILES	ATG4B inh	MT1-MMP act inh	MPTP inh	SKN-1 inh	MPTP counter	others
Cc1ccc(CNC(=O)CS(=O)(=O)c2cn(CC(=O)N3CCOCC3)c3ccccc23)cc1	3.6	-2.4	-1.2	12.9	x
CCN1CCN(c2cc(SC(C)C)nc(-c3ccc(OC)cc3)n2)CC1	-4.8	-4.5	77.6*	12.4	-15.7	MPTP swell DR=10.4*;MPTP counter DR=62*
CN(O)C(=O)Nc1ccc([N+](=O)[O-])cc1	-7.3	2.9	82.9*	-2.3	96.3*
CC(=O)Nc1ccc(NC(=O)/C=C/c2cccc(C(F)(F)F)c2)cc1	-19.7	0.7	2.2	8.7	x
Cc1ccc(NC(=O)CSC2=NN3CCCC(=O)N=C3S2)cc1Cl	-20.9	-2.3	1.0	9.0	x
CCOC(=O)c1ccc(NC(=O)Nc2ccon2)cc1	-8.4	23.4	50.3*	0.7	64.7*
CCN(CC)CC(C)OC(=O)COc1ccc(OC)cc1 (stereo unspecified)	-7.1	1.0	1.9	21.8	x
COc1ccc(Cl)cc1S(=O)(=O)Nc1ccc2c(c1)n(C)c(=O)n2C	-11.4	6.8	0.0	14.4	x
COc1ccc(-n2ccnc2SCC(=O)NCc2ccco2)c(OC)c1	-1.8	-5.0	-0.1	-4.1	x
CC(C)(C)CC(C)(C)NC(=S)Nc1ccc(S(=O)(=O)N2CCOCC2)cc1	-17.4	2.5	100.0*	6.6	77.5*
Cc1cccc(-c2nc(CSCC(=O)N3CCN(c4ccccn4)CC3)c(C)o2)c1	-6.8	1.1	77.7*	-26.6	62.9*
CSc1ccccc1NC(=O)Nc1cccc(Cl)c1	24.6	-3.1	61.7*	16.0	85.2*
Cc1cc(N2CCC(C)CC2)nc(-c2ccccc2O)n1	-5.8	-11.1	2.1	11.6	x
CCOC(=O)[C@]12CCCC=C1N(Cc1ccc3c(c1)OCO3)C(=O)[C@H](CC(=O)NCc1ccc(OC)c(OC)c1)C2	x	3.3	0.7	5.1	x
COc1ccccc1C(=O)N1CCN(C(=O)[C@H]2O[C@@H](n3ccc(N)nc3=O)[C@H](O)[C@@H]2O)CC1	x	-2.2	-1.3	-0.3	x
COC(=O)[C@@H](NC(=O)Nc1cccc(OC)c1)C(C)C	7.1	-1.9	-0.4	2.2	x
CCCc1ccc(Oc2cn[nH]c2-c2ccc(O)c(C)c2O)cc1	28.8	-8.6	88.9*	24.5	83.1*
Fc1ccc([C@@H]2CCNC[C@H]2COc2ccc3c(c2)OCO3)cc1	6.1	-1.8	97.5*	0.7	-11.2
CCOc1ccc(NC(=S)N2CCC(C(=O)c3ccc(F)cc3)CC2)cc1	0.3	0.1	-0.3	14.3	x
OCCNc1nc2nonc2nc1NCCO	-11.6	-0.4	1.0	3.1	x
S=C(NCc1ccco1)Nc1ccc(Oc2ccccc2)cc1	9.9	-1.1	77.8*	-6.1	84.7*
CCOC(=O)c1ccc(NC(=O)c2nc[nH]c2C(=O)N[C@@H](CC(C)C)C(=O)OCc2ccccc2)cc1	-12.1	3.0	0.7	-16.6	x
COc1ccc(CCN2CCC(Nc3nc4ccccc4n3Cc3ccc(F)cc3)CC2)cc1	-7.6	-0.4	83.0*	-2.2	-14.3
O=C(COc1ccccc1C(=O)O)Nc1nc2ccc([N+](=O)[O-])cc2s1	0.3	-6.3	94.3*	-11.1	83.5*
Cc1c(Cl)cccc1NC(=S)NNc1ncc(C(F)(F)F)cc1Cl	25.4	5.2	60.0*	7.4	76.5*
SMILES	ATG4B inh	MT1-MMP act inh	MPTP inh	SKN-1 inh	MPTP counter	others
COc1ccc(Cl)cc1NC(=O)C(OC)c1ccccc1 (stereo unspecified)	-3.8	-4.6	-0.2	22.3	x
CNC(=O)c1ccc(NC(=O)Cc2ccc(S(=O)(=O)N3CCOCC3)s2)cc1	1.4	-1.5	-1.4	-0.3	x
Cc1nc(N2CCOCC2)c2oc3ccccc3c2n1	1.6	-7.8	2.0	-4.8	x
Cc1c(C(=O)N2CCCCC2)c(S(=O)(=O)NCCc2ccc(S(N)(=O)=O)cc2)c(C)n1C	-1.2	-0.9	-1.8	34.1	x
Oc1c(Cl)cc(Cl)cc1C1=NNC(c2ccc(Cl)cc2)C1 (stereo unspecified)	6.8	-5.4	67.7*	11.7	30.4*
O=C(CSc1nc2ccccc2s1)Nc1ccc(N2CCOCC2)c(Cl)c1	1.4	-2.7	90.0*	14.7	83.5*
Cc1noc(C)c1CSc1nc2sc(C)c(C)c2c(=O)n1-c1ccccc1	8.7	2.1	-0.9	-8.1	x
C/C(=N/NC(=O)Cc1ccccc1)c1ccc(C)s1	-8.2	2.3	8.5	6.7	x
CCCc1cc(C(=O)N2CCC(n3nccc3NC(=O)c3ccc(OC)cc3)CC2)no1	-5.7	1.2	-1.6	5.8	x
O=C(N/N=C/c1cc(Br)cc(Cl)c1O)c1ccc2c(c1)OCO2	8.4	-1.6	55.2*	5.4	65.7*
CC(=O)c1ccc(NC(=O)c2ccn(C(=O)OCC(C)C)n2)cc1	-12.7	2.8	2.5	8.9	x
CS(=O)(=O)NNC(=O)C1Cc2c(ccc3ccccc23)O1 (stereo unspecified)	0.9	2.0	0.4	11.2	x
CCOC(=O)Nc1nc2ccccc2s1	1.4	-4.6	-0.9	-0.5	x
CCOC(=O)C1CCN(C(=O)c2ccc(N(C)S(=O)(=O)c3ccc(OC)cc3)cc2)CC1	-5.0	3.0	2.4	-12.7	x
CCOC(=O)c1cnc(SCC(=O)Nc2cc(OC)ccc2OC)nc1N	-15.9	11.5	86.5*	16.3	68.7*
Cc1ccc(-c2noc(CCC(=O)NC3CCN(Cc4ccccc4)CC3)n2)cc1	0.8	1.6	72.1*	-15.0	4.7	MPTP swell DR=i;MPTP counter DR=34.2*
CCOC(=O)[C@@H]1[C@H]2COc3ccccc3[C@@H]2N2C(=O)N(c3cccc(Cl)c3)C(=O)[C@@]12C	-5.8	-1.5	88.2*	3.9	100.2*
COc1ccc2cc1Oc1ccc(cc1)C[C@H]1c3cc(c(OC)cc3CCN1C)Oc1c(OC)c(OC)cc3c1[C@H](C2)N(C)CC3	-5.1	-5.9	77.2*	8.9	-12.9
COc1ccc(NC(=O)CNC(=O)c2cccs2)cc1Cl	1.0	-3.9	0.3	-3.3	x
CCOC(=O)C1=C(COC(=O)C(CC)Oc2ccccc2)NC(=O)NC1C (stereo unspecified)	2.1	0.1	-2.1	26.3	x
O=C(N/N=C/c1cc(Br)cc(Br)c1O)c1cccc(S(=O)(=O)N2CCOCC2)c1	0.9	-0.6	69.0*	-1.2	-4.8
O=C(Nc1cccc(-c2csc(Nc3cccc(C(F)(F)F)c3)n2)c1)c1ccccc1	10.7	6.9	1.5	16.9	x
CCOC(=O)[C@]12CCCC=C1N(CCC1=CCCCC1)C(=O)[C@H](CC(=O)NCc1cccc(C(F)(F)F)c1)C2	x	-3.4	-2.6	0.5	x
